From article PMC5308454 (MedChemComm, 2016)
Like-named read-outs stand apart in the source and are kept apart here.

Experiments:
DU-145 (prostate) [1] = conditions: read-out: GI50 SRB assay DU-145; ref [13]; cited from earlier work
NCI-H460 [2] = conditions: read-out: GI50 SRB assay NCI-H460; ref [13]; cited from earlier work
SK-OV-3 [3] = conditions: read-out: GI50 SRB assay SK-OV-3; ref [13]; cited from earlier work
[4] = system: MCF7-luc-GFP-mCherry breast tumor; assay: Dynamic bioluminescence imaging; type: in vivo, SCID mice; conditions: for Reduction in bioluminescence as compared to baseline or saline control: 4 h after injection, p<0.05
tubulin [5] = conditions: read-out: Inhibition of tubulin polymerization IC50; ref [73]; cited from earlier work
[6] = system: MCF7-luc-GFP-mCherry breast tumor; assay: Histological; type: in vivo, SCID mice; conditions: 120 mg/kg; 48 h post treatment
In short: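 The same MCF7-luc-GFP-mCherry tumour-bearing SCID mice were dosed ip at 120 mg/kg, or with saline. After the 48 h BLI session they were sacrificed and the tumours excised. Tumour cross-sections were stained with H&E, and necrotic (pink) regions were scored against viable (purple) regions relative to the saline control.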

SK-OV-3 [7] = assay: SRB cytotoxicity assay, SK-OV-3; type: cell-based, human; conditions: read-out: GI50 SRB assay SK-OV-3; average of n ≥ 3 independent determinations
NCI-H460 [8] = assay: SRB cytotoxicity assay, NCI-H460; type: cell-based, human; conditions: read-out: GI50 SRB assay NCI-H460; average of n ≥ 3 independent determinations
tubulin [9] = assay: Inhibition of tubulin polymerization; type: biochemical; conditions: read-out: Inhibition of tubulin polymerization IC50; ± SD
DU-145 (prostate) [10] = assay: SRB cytotoxicity assay, DU-145; type: cell-based, human; conditions: read-out: GI50 SRB assay DU-145; average of n ≥ 3 independent determinations

COc1ccc(/C=C\c2cc(OC)c(OC)c(OC)c2)cc1O [CA4, combretastatin A-4]
GI50 (DU-145 (prostate) [1]): 6.02 nM
GI50 (NCI-H460 [2]): 5 nM
GI50 (SK-OV-3 [3]): 5.06 nM

COc1ccc(/C=C\c2cc(OC)c(OC)c(OC)c2)cc1OP(=O)(O)O [CA4P, Combretastatin A-4P]
Reduction in bioluminescence as compared to baseline or saline control ([4]; 120 mg/kg ip single dose): approximately 80%
IC50 (tubulin [5]): > 20000 nM
Tumor necrosis (H&E) as compared with saline control [6]: much more extensive necrosis

COc1cc(/C2=C/CCCCc3c2ccc(OC)c3OP(=O)([O-])[O-])cc(OC)c1OC.[Na+].[Na+] [Compound 24]
Bioluminescence intensity at 24 and 48 h versus baseline ([4]; 120 mg/kg ip single dose, 24 and 48 h, p<0.005): remained significantly below baseline values
Reduction in bioluminescence as compared to baseline or saline control ([4]; 120 mg/kg ip single dose): approximately 80%
Vascular shutdown evidenced by bioluminescence imaging ([4]; 120 mg/kg, 4 h post administration, effect continued at 24 and 48 h): significant vascular shutdown
Tumor necrosis (H&E) as compared with saline control [6]: much more extensive necrosis

COc1ccc2c(c1O)CCCC=C2c1cc(OC)c(OC)c(OC)c1 [KGP18]
GI50 (SK-OV-3 [7]): 0.0543 nM
GI50 (NCI-H460 [8]): 0.0418 nM
IC50 (tubulin [9]): 1400 nM
GI50 (DU-145 (prostate) [10]): 0.0249 nM
